# Measured values published in ChEMBL document CHEMBL1944580, “Synthesis of novel sulfonamide-1,2,4-triazoles, 1,3,4-thiadiazoles and 1,3,4-oxadiazoles, as potential antibacterial and antifungal agents. Biological evaluation and conformational analysis studies” (2012).
# Experiments:
# [1] = system: Penicillium ochrochloron; assay: Antifungal activity against Penicillium ochrochloron ATCC 9112 after 72 hrs by serial dilution method; assay type: functional; settings: ATCC 9112, 72 h
# Summary of the method: (§1)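 Modified microdilution MIC. Spores were washed from malt agar cultures with sterile 0.85% saline containing 0.1% Tween 80 and adjusted to about 1.0 × 10^5 per 100 µl well in malt broth. Compounds were dissolved in DMSO (1 mg/ml). Plates incubated 72 h at 28 °C. MIC is the lowest concentration with no visible growth under a binocular microscope. Bifonazole and ketoconazole were the references.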
# [2] = system: Aspergillus fumigatus; assay: Antifungal activity against Aspergillus fumigatus human isolate after 72 hrs by serial dilution method; assay type: functional; summary of the method: as §1
# [3] = system: Escherichia coli; assay: Antibacterial activity against Escherichia coli ATCC 35210 treated for 24 hrs followed by sub-cultivated for 72 hrs by micro dilution method; assay type: functional
# Summary of the method: (§2)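 2 µl from each well was serially subcultured into 100 µl fresh broth per well and incubated a further 72 h. MBC is the lowest concentration with no visible growth, taken as 99.5% killing of the original inoculum. Streptomycin and ampicillin were the positive controls.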
# [4] = system: Listeria monocytogenes; assay: Antibacterial activity against Listeria monocytogenes NCTC 7973 treated for 24 hrs followed by sub-cultivated for 72 hrs by micro dilution method; assay type: functional; summary of the method: as §2
# [5] = system: Salmonella typhimurium; assay: Antibacterial activity against Salmonella Typhimurium ATCC 13311 after 24 hrs by micro dilution method; assay type: functional, Salmonella enterica subsp. enterica serovar Typhimurium; settings: Salmonella enterica, ATCC 13311, 24 h
# Summary of the method: (§3)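 Microdilution MIC in 96-well plates. Bacterial suspensions adjusted in sterile saline to 1.0 × 10^5 CFU/ml, giving 1.0 × 10^4 cfu per well in LB broth. Compounds tested at up to 1 mg/ml. Plates incubated 24 h. MIC taken as the lowest concentration with no visible growth under a binocular microscope. OD at 655 nm was also read against a blank and the positive control. Streptomycin and ampicillin were the positive controls.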
# [6] = system: Penicillium ochrochloron; assay: Antifungal activity against Penicillium ochrochloron ATCC 9112 treated for 72 hrs followed by sub-cultivated for 5 days by serial dilution method; assay type: functional
# Summary of the method: (§4)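 MFC obtained after the 72 h, 28 °C malt-broth microdilution (spore inoculum about 1.0 × 10^5 per well, compounds from 1 mg/ml DMSO). 2 µl was serially subcultured into 100 µl broth per well and incubated a further 5 days at 28 °C. MFC is the lowest concentration with no visible growth, taken as 99.5% killing of the original inoculum.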
# [7] = system: Salmonella typhimurium; assay: Antibacterial activity against Salmonella Typhimurium ATCC 13311 treated for 24 hrs followed by sub-cultivated for 72 hrs by micro dilution method; assay type: functional, Salmonella enterica subsp. enterica serovar Typhimurium; settings: Salmonella enterica; summary of the method: as §2
# [8] = system: Enterobacter cloacae; assay: Antibacterial activity against Enterobacter cloacae human isolate treated for 24 hrs followed by sub-cultivated for 72 hrs by micro dilution method; assay type: functional; summary of the method: as §2
# [9] = system: Bacillus cereus; assay: Antibacterial activity against Bacillus cereus clinical isolate after 24 hrs by micro dilution method; assay type: functional; summary of the method: as §3
# [10] = system: Micrococcus flavus; assay: Antibacterial activity against Micrococcus flavus ATCC 10240 after 24 hrs by micro dilution method; assay type: functional; settings: ATCC 10240, 24 h; summary of the method: as §3
# [11] = system: Aspergillus flavus; assay: Antifungal activity against Aspergillus flavus ATCC 9643 treated for 72 hrs followed by sub-cultivated for 5 days by serial dilution method; assay type: functional; summary of the method: as §4
# [12] = system: Bacillus cereus; assay: Antibacterial activity against Bacillus cereus clinical isolate treated for 24 hrs followed by sub-cultivated for 72 hrs by micro dilution method; assay type: functional; summary of the method: as §2
# [13] = system: Aspergillus niger; assay: Antifungal activity against Aspergillus niger ATCC 6275 treated for 72 hrs followed by sub-cultivated for 5 days by serial dilution method; assay type: functional; summary of the method: as §4
# [14] = system: Micrococcus flavus; assay: Antibacterial activity against Micrococcus flavus ATCC 10240 treated for 24 hrs followed by sub-cultivated for 72 hrs by micro dilution method; assay type: functional; summary of the method: as §2
# [15] = system: Talaromyces funiculosus; assay: Antifungal activity against Penicillium funiculosum ATCC 36839 treated for 72 hrs followed by sub-cultivated for 5 days by serial dilution method; assay type: functional; summary of the method: as §4
# [16] = system: Aspergillus flavus; assay: Antifungal activity against Aspergillus flavus ATCC 9643 after 72 hrs by serial dilution method; assay type: functional; settings: ATCC 9643, 72 h; summary of the method: as §1
# [17] = system: Aspergillus fumigatus; assay: Antifungal activity against Aspergillus fumigatus human isolate treated for 72 hrs followed by sub-cultivated for 5 days by serial dilution method; assay type: functional; summary of the method: as §4
# [18] = system: Trichoderma viride; assay: Antifungal activity against Trichoderma viride IAM 5061 after 72 hrs by serial dilution method; assay type: functional; settings: IAM 5061, 72 h; summary of the method: as §1
# [19] = system: Escherichia coli; assay: Antibacterial activity against Escherichia coli ATCC 35210 after 24 hrs by micro dilution method; assay type: functional; settings: ATCC 35210, 24 h; summary of the method: as §3
# [20] = system: Trichoderma viride; assay: Antifungal activity against Trichoderma viride IAM 5061 treated for 72 hrs followed by sub-cultivated for 5 days by serial dilution method; assay type: functional; summary of the method: as §4
# [21] = system: Staphylococcus aureus; assay: Antibacterial activity against Staphylococcus aureus ATCC 6538 after 24 hrs by micro dilution method; assay type: functional; settings: ATCC 6538, 24 h; summary of the method: as §3
# [22] = system: Aspergillus versicolor; assay: Antifungal activity against Aspergillus versicolor ATCC 11730 treated for 72 hrs followed by sub-cultivated for 5 days by serial dilution method; assay type: functional; summary of the method: as §4
# [23] = system: Aspergillus niger; assay: Antifungal activity against Aspergillus niger ATCC 6275 after 72 hrs by serial dilution method; assay type: functional; settings: ATCC 6275, 72 h; summary of the method: as §1
# [24] = system: Aspergillus versicolor; assay: Antifungal activity against Aspergillus versicolor ATCC 11730 after 72 hrs by serial dilution method; assay type: functional; settings: ATCC 11730, 72 h; summary of the method: as §1
# [25] = system: Staphylococcus aureus; assay: Antibacterial activity against Staphylococcus aureus ATCC 6538 treated for 24 hrs followed by sub-cultivated for 72 hrs by micro dilution method; assay type: functional; summary of the method: as §2
# [26] = system: Listeria monocytogenes; assay: Antibacterial activity against Listeria monocytogenes NCTC 7973 after 24 hrs by micro dilution method; assay type: functional; settings: NCTC 7973, 24 h; summary of the method: as §3
# [27] = system: Pseudomonas aeruginosa; assay: Antibacterial activity against Pseudomonas aeruginosa ATCC 27853 after 24 hrs by micro dilution method; assay type: functional; settings: ATCC 27853, 24 h; summary of the method: as §3
# [28] = system: Talaromyces funiculosus; assay: Antifungal activity against Penicillium funiculosum ATCC 36839 after 72 hrs by serial dilution method; assay type: functional; settings: ATCC 36839, 72 h; summary of the method: as §1
# [29] = system: Fulvia fulva; assay: Antifungal activity against Fulvia fulva treated for 72 hrs followed by sub-cultivated for 5 days by serial dilution method; assay type: functional; summary of the method: as §4
# [30] = system: Fulvia fulva; assay: Antifungal activity against Fulvia fulva after 72 hrs by serial dilution method; assay type: functional; summary of the method: as §1
# [31] = system: Enterobacter cloacae; assay: Antibacterial activity against Enterobacter cloacae human isolate after 24 hrs by micro dilution method; assay type: functional; summary of the method: as §3
# [32] = system: Pseudomonas aeruginosa; assay: Antibacterial activity against Pseudomonas aeruginosa ATCC 27853 treated for 24 hrs followed by sub-cultivated for 72 hrs by micro dilution method; assay type: functional; summary of the method: as §2
MIC [1],MIC [2],MIC [5],MIC [9],MIC [10],MIC [16],MIC [18],MIC [19],SMILES,MBC [3],MBC [4],MFC [6],MBC [7],MBC [8],MFC [11],MBC [12],MFC [13],MBC [14],MFC [15],MFC [17],MFC [20],other results
130 µM,130 µM,250 µM,250 µM,250 µM,130 µM,60 µM,250 µM,CCCNc1nnc(Cc2cc(OC)c(OC)cc2S(=O)(=O)N(C)C)s1,250 µM,500 µM,250 µM,500 µM,500 µM,250 µM,500 µM,130 µM,500 µM,250 µM,250 µM,130 µM,MIC [21]: 500 µM; MFC [22]: 500 µM; MIC [23]: 60 µM; MIC [24]: 250 µM; MBC [25]: 500 µM; MIC [26]: 500 µM; MIC [27]: 500 µM; MIC [28]: 130 µM; MFC [29]: 130 µM; MIC [30]: 60 µM; MIC [31]: 500 µM; MBC [32]: 500 µM
500 µM,130 µM,250 µM,250 µM,380 µM,250 µM,130 µM,380 µM,COc1cc(Cc2nnc(NC(C)C)s2)c(S(=O)(=O)N(C)C)cc1OC,460 µM,460 µM,750 µM,500 µM,460 µM,750 µM,500 µM,750 µM,380 µM,500 µM,250 µM,250 µM,MIC [21]: 380 µM; MFC [22]: 750 µM; MIC [23]: 250 µM; MIC [24]: 250 µM; MBC [25]: 460 µM; MIC [26]: 380 µM; MIC [27]: 250 µM; MIC [28]: 250 µM; MFC [29]: 250 µM; MIC [30]: 130 µM; MIC [31]: 460 µM; MBC [32]: 380 µM
120 µM,120 µM,240 µM,240 µM,240 µM,120 µM,60 µM,480 µM,CCCCNc1nnc(Cc2cc(OC)c(OC)cc2S(=O)(=O)N(C)C)s1,480 µM,480 µM,240 µM,240 µM,240 µM,240 µM,240 µM,120 µM,480 µM,240 µM,240 µM,120 µM,MIC [21]: 480 µM; MFC [22]: 240 µM; MIC [23]: 60 µM; MIC [24]: 120 µM; MBC [25]: 480 µM; MIC [26]: 240 µM; MIC [27]: 480 µM; MIC [28]: 120 µM; MFC [29]: 120 µM; MIC [30]: 60 µM; MIC [31]: 240 µM; MBC [32]: 480 µM
140 µM,140 µM,420 µM,280 µM,560 µM,140 µM,30 µM,280 µM,CNc1nnc(Cc2cc(OC)c(OC)cc2S(=O)(=O)N(C)C)o1,420 µM,420 µM,450 µM,420 µM,840 µM,450 µM,280 µM,450 µM,840 µM,280 µM,280 µM,140 µM,MIC [21]: 280 µM; MFC [22]: 450 µM; MIC [23]: 140 µM; MIC [24]: 140 µM; MBC [25]: 280 µM; MIC [26]: 420 µM; MIC [27]: 420 µM; MIC [28]: 140 µM; MFC [29]: 450 µM; MIC [30]: 280 µM; MIC [31]: 700 µM; MBC [32]: 560 µM
